Experimental data collected from several papers.
Compare with care: the assays were run in different laboratories.
Observed: enzyme activity
Mode: inhibitor
BRAF: Serine/threonine-protein kinase B-raf (BRAF, Homo sapiens, UniProt P15056)
BRAF V600E: Serine/threonine-protein kinase B-raf (BRAF, Homo sapiens, UniProt P15056, V600E)

O=C(CSc1nc2nccnc2c(=O)n1CCc1ccccc1)Nc1nccs1
inhibition (BRAF; 10 µM): 9%

COc1cc2ncnc(Nc3ccc(Oc4ccccc4)c(C)c3C)c2cc1OC
inhibition (BRAF; 1 µM): 11%

Cc1ccc(N=Nc2sc(NN=C(CS(=O)(=O)c3ccccc3)c3ccc(C)cc3)nc2C)cc1
inhibition (BRAF V600E; ATP luminescence; 10 µM): 87%

COc1cc(-c2cc(-c3ccc(N4CCNCC4)cc3)cnc2N)cc(OC)c1OC
inhibition (BRAF V600E; 0.1 µM): 5%

Cn1cncc1C1=CN(c2ncnc3[nH]cnc23)CCS1
inhibition (BRAF; radiometric; 50 nM): 12.9%

Cc1ccc(C(CS(=O)(=O)c2ccccc2)=NN=C2N=C(c3ccc(Br)cc3)CS2)cc1
inhibition (BRAF V600E; ATP luminescence; 1 µM): 79%

C=CC(=O)Nc1cc(Nc2nccc(Nc3cc(Cl)c(F)cc3C(C)(C)O)n2)c(OC)cc1N1CC[C@@H](N(C)C)C1
inhibition (BRAF; 1 µM): 4%

CS(=O)(=O)Nc1cccc(-c2csc(NC(=O)CSc3nc4nccnc4c(=O)n3CCc3ccccc3)n2)c1
inhibition (BRAF V600E; 10 µM): 2%

CN(C)C1CCN(CC#Cc2nn(C3CCCC3)c3nc(NCc4ccccc4)ncc23)C1 (stereo not shown)
inhibition (BRAF; FRET; 10 µM): 1%

Cc1ccc(C(CS(=O)(=O)c2ccccc2)=NNC2=NC(=O)C(=NNc3ccc(Cl)cc3)S2)cc1
inhibition (BRAF V600E; ATP luminescence; 10 µM): 83%
